The subject of series [1] is HT-29. Briefly: Cytotoxicity against human HT-29 cells pretreated for 24 hrs under hypoxic condition followed by compound washout measured after 72 hrs by MTT assay. Type of series: functional, cell-based. An outline of the steps: (§1)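 HT29 in McCoy's 5A, H460 in RPMI 1640, each with 10% FBS and 1% pen-strep, 37 °C, 5% CO2. Seeded and grown 24 h, then exposed for 24 h to serial dilutions (DMSO ≤0.1% final) in hypoxia (94% N2/5% CO2/1% O2 chamber) or air.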
In general terms: Tetrazolium assays rely on reduction of a dye to a coloured formazan, in cell work by metabolically active cells.

Series [2] relates to HT-29. Put plainly: Cytotoxicity against human HT-29 cells pretreated for 24 hrs under normoxic condition followed by compound washout measured after 72 hrs by MTT assay. Type of series: cell-based. An outline of the steps: as §1
Series [3] concerns HT-29. Put plainly: Selectivity ratio of IC50 for human HT-29 cells under normoxic condition to IC50 for human HT-29 cells under hypoxic condition.
The subject of series [4] is NCI-H460. Briefly: Cytotoxicity against human NCI-H460 cells pretreated for 24 hrs under hypoxic condition followed by compound washout measured after 72 hrs by MTT assay. It is filed as functional, cell-based. Put shortly:
as §1

Series [5] deals with NCI-H460. Briefly: Cytotoxicity against human NCI-H460 cells pretreated for 24 hrs under normoxic condition followed by compound washout measured after 72 hrs by MTT assay. It is filed as cell-based. Put shortly: as §1
Series [6] has as its system NCI-H460. Put plainly: Selectivity ratio of IC50 for human NCI-H460 cells under normoxic condition to IC50 for human NCI-H460 cells under hypoxic condition.
Series [7] can be described thus: Stability of the compound in phosphate buffered saline assessed as compound remaining at 5 uM after 48 hrs by HPLC method. The note with it: read-out: Stability. Type of series: physicochemical. An outline of the steps: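 Compound held in 10 mM PBS pH 7.4 at 37 °C for 48 h; percent remaining measured.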
A short description of series [8]: Stability of the compound in mouse liver microsomes assessed as compound remaining at 5 uM after 6 hrs in absence of NADPH by HPLC method. Type of series: ADME, microsome. The note with it: read-out: Stability. Put shortly: (§2)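 Final mix: 5 µM compound, mouse liver microsomes 1 mg/mL, 5 mM MgCl2, ±1 mM NADPH, in 10 mM PBS pH 7.4 at 37 °C. Preincubated, then started by adding microsomes. Samples at 0–6 h quenched with cold methanol and centrifuged. Supernatant run on C18 HPLC (5–95% CH3CN/0.1% TFA, 373 nm); percent remaining at 6 h.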
In general terms: Liver microsomes are a subcellular fraction often used to study metabolism.

The nature of series [9]: Stability of the compound in mouse liver microsomes assessed as compound remaining at 5 uM after 6 hrs in presence of NADPH by HPLC method. Type of series: ADME, microsome. The note with it: read-out: Stability. An outline of the steps:
as §2

On to `CCc1c2c(nc3ccc(O)cc13)-c1cc3c(c(=O)n1C2)COC(=O)[C@]3(O)CC` [7-ETHYL-10-HYDROXYCAMPTOTHECIN], for which the IC50 (in general, the point on the concentration scale where inhibition reaches its midpoint) is 3.71 µM in the series on HT-29 [1], 2.74 µM with HT-29 [2], 0.06 µM with NCI-H460 [4] and 0.05 µM in the series on NCI-H460 [5]. For the same compound, the “Ratio IC50” value in the series with HT-29 [3] was 0.74; with NCI-H460 [6], 0.83.
With `Cn1c(COP(=O)(NCCBr)NCCBr)cnc1[N+](=O)[O-]` [EVOFOSFAMIDE], the half-maximal inhibitory concentration (IC50) is 49.5 µM in the series on HT-29 [1], more than 100 µM in the series on HT-29 [2], 9.08 µM with NCI-H460 [4] and 51 µM in the series on NCI-H460 [5]. Besides, the “Ratio IC50” value was more than 2.02 with HT-29 [3] and 5.61 with NCI-H460 [6].
Take `CCc1c2c(nc3ccc(OC(=O)N(C)CCN(C)C(=O)OCc4cnc([N+](=O)[O-])n4C)cc13)-c1cc3c(c(=O)n1C2)COC(=O)[C@]3(O)CC`: the remaining at 48 h, 5 µM in series [7] was 99%. The remaining at 6 h, 5 µM in [8] is 92%; in series [9] it was 13%. For the same compound, the half-maximal inhibitory concentration (IC50) in the series with HT-29 [1] was 75.9 µM; in the series on HT-29 [2], more than 100 µM; in the series with NCI-H460 [4] it was 7.56 µM; in the series on NCI-H460 [5], 8.27 µM. Moreover, the “Ratio IC50” value with HT-29 [3] is more than 1.32; in the series on NCI-H460 [6] it was 1.09.
In the case of `CCc1c2c(nc3ccc(OCc4cnc([N+](=O)[O-])n4C)cc13)-c1cc3c(c(=O)n1C2)COC(=O)[C@]3(O)CC`, the remaining at 48 h, 5 µM in series [7] amounted to 100%. Further, the values for the remaining at 6 h, 5 µM in series [8] and in series [9] were 94% and 72%, respectively. Moreover, the concentration for half-maximal inhibition (IC50) with HT-29 [1] amounted to 3.89 µM; with HT-29 [2] it was 14.9 µM; in the series on NCI-H460 [4], 0.14 µM; in the series with NCI-H460 [5], 0.52 µM. In addition, the “Ratio IC50” value is given as 3.82 with HT-29 [3] and 3.71 in the series on NCI-H460 [6].

The record behind these values is ChEMBL document CHEMBL4024709, “Synthesis and biological evaluation of hypoxia-activated prodrugs of SN-38” (Eur J Med Chem, 2017).
